Like-named read-outs stand apart in the source and are kept apart here. Each block holds one compound with its values, some of them ahead of it.
Columns and labels:
[1] = target: T1, recombinant LSD1 (Homo sapiens, UniProt O60341); test: LSD1 enzymatic assay; type: biochemical
[2] = target: T1, recombinant LSD1; test: Reversibility analysis; type: biochemical; conditions: 80-fold dilution
Procedure, shortened: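 Recombinant LSD1 (2.5 μg) was preincubated for 1 h with the test compound (312.5 μmol/L), a reference inhibitor (600 μmol/L) or DMSO. Aliquots were then diluted 80-fold into HRP-coupled assay solution containing substrate and coupling reagents, and residual demethylase activity was measured.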

[3] = tested on: glioma stem cells (GSCs); conditions: cited from earlier work

Compound: CCCSc1nc(Sc2nc3ccccc3s2)c2nnn(CCOCCO)c2n1 [Compound 8l]
LSD1 inhibitory effect (in words) ([1]; recombinant LSD1): moderate inhibitory effect

Compound: NC1CC1c1cccc(OCC[C@H](NC(=O)c2ccccc2)C(=O)NCc2ccccc2)c1 (stereo partly drawn) [NCL-1]
cell viability of GSCs (in words) [3]: significantly reduced the cell viability

Compound: C#CCSc1nc(Sc2nnnn2-c2ccccc2)c2nnn(Cc3ccc(C(C)C)cc3)c2n1 [Compound 15x]
IC50 ([1]; read-out: LSD1 IC50, recombinant LSD1): 0.055 µM

Continued, values first:

IC50 ([1]; LSD1 IC50, recombinant LSD1): > 10 µM
Compound: OCCNc1cc(Sc2nnnn2-c2ccccc2)nc(SCc2ccccc2)n1 [Compound 22b, 2-((2-(Benzylthio)-6-((1-phenyl-1H-tetrazol-5-yl)thio)pyrimidin-4-yl)amino)ethan-1-ol]

reversibility of LSD1 inhibition (in words) [2]: failed to recover the activity of LSD1
Compound: O=C(O)c1ccc(CN2CCC(CN[C@@H]3C[C@H]3c3ccccc3)CC2)cc1 [GSK2879552]

IC50 ([1]; LSD1 IC50, recombinant LSD1): 0.14 µM
Compound: C#CCSc1nc(Sc2nnnn2-c2ccccc2)c2nnn(Cc3ccc(OC)cc3)c2n1 [Compound 15y]

Reference: paper PMC6663923 (Acta Pharmaceutica Sinica. B, 2019)
